The values that follow come from ChEMBL document CHEMBL4627281, “A small molecule inhibitor of PCSK9 that antagonizes LDL receptor binding via interaction with a cryptic PCSK9 binding groove” (Bioorg Med Chem, 2020).

SMILES strings stand for the structures. The source made the active and inactive calls. The rule behind the calls is not given here.

Data set [1] concerns the target PCSK9/LDLR (Homo sapiens, UniProt Q8NBP7). Description: Inhibition of recombinant human His-tagged PCSK9 interaction with recombinant LDLR AB domain (unknown origin) measured after 3 hrs by horseradish peroxidase-coupled TMB substrate based spectrophotometry. The class given is protein assay. The essentials: (§1)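 ELISA plates pre-coated with LDLR-EGF-AB domain. Compounds serially diluted from 10 mM DMSO stocks in reaction buffer, with 7 ng His-tagged human PCSK9 added, 3 h at room temperature with shaking. Binding detected with biotinylated anti-His antibody (1 h), then HRP-streptavidin (20 min), then substrate (15 min); absorbance read at 450/540 nm. IC50 taken from the % inhibition curve.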

Data set [2] has as its target Mast/stem cell growth factor receptor Kit (Homo sapiens, UniProt P10721). Description: Inhibition of recombinant human N-terminal GST-tagged c-Kit (544 to end residues) expressed in baculovirus infected Sf21 insect cells using FAM-labelled P22 peptide as substrate preincubated for 10 mins followed by substrate addition and measured after 1 hr in presence of ATP by fluorescence assay.

The target of data set [3] is Tyrosine-protein kinase ABL1 (Homo sapiens, UniProt P00519). Description: Inhibition of recombinant human N-terminal His-tagged Abl (2 to 1130 residues) expressed in baculovirus expression system using FAM-labelled P2 peptide as substrate preincubated for 10 mins followed by substrate addition and measured after 1 hr in presence of ATP by fluorescence assay.
The target of data set [4] is Platelet-derived growth factor receptor beta (Homo sapiens, UniProt P09619). Description: Inhibition of recombinant human N-terminal GST-tagged PDGFRbeta cytoplasmic domain (557 to 1106 residues) expressed in baculovirus expression system using FAM-labelled P22 peptide as substrate preincubated for 10 mins followed by substrate addition and measured after 1 hr in presence of ATP by fluorescence assay.

The target of data set [5] is Proto-oncogene tyrosine-protein kinase Src (Homo sapiens, UniProt P12931). Briefly: Inhibition of recombinant human full-length N-terminal GST-tagged SRC (1 to 536 residues) expressed in baculovirus expression system using FAM-labelled P4 peptide as substrate preincubated for 10 mins followed by substrate addition and measured after 1 hr in presence of ATP by fluorescence assay.

Data set [6] relates to PCSK9/LDLR (Homo sapiens), Q8NBP7+P01130 [D374Y]. Description: Inhibition of PCSK9 D374Y mutant (unknown origin) and LDLR protein-protein interaction in human HepG2 cells assessed as increase in Bodipy FL-labelled LDL uptake at 0.1 or 1 uM preincubated for 16 hrs followed by Bodipy FL-labelled LDL addition and measured after 4 hrs by fluorescence assay. The class given is cell-based. The essentials: (§2)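 HepG2 cells seeded at 2 × 10^5 cells/mL and attached overnight, then incubated 16 h with PCSK9-D374Y (2 μg/mL) plus compound (0.1 or 1 µM). Medium replaced with 10 μg/mL Bodipy FL LDL for 4 h. Cells washed with warm PBS; fluorescence read at ex 485/em 530 nm. Mean ± S.D.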

Data set [7] is described as follows: Clearance in CD1 mouse at 0.4 mg/kg, iv administered as cassette dose measured upto 24 hrs by LC-MS/MS analysis. The class given is ADME, organism-based. The following applies: in vivo. In outline:
(§3)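 Male CD1 mice (second cassette 28–29 g, 7–8 weeks) given one IV 5-in-1 cassette at 0.4 mg/kg per compound in 5% DMAC/5% Solutol HS15/90% saline. Blood (~20 µL) into K2EDTA from the facial vein at 0.083–24 h, terminal bleed by cardiac puncture under isoflurane. Blood diluted with deionised water, stored at −80 °C, analysed by positive-ESI mass spectrometry.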

Data set [8] in a line: Volume of distribution at steady state in CD1 mouse at 0.4 mg/kg, iv administered as cassette dose measured upto 24 hrs by LC-MS/MS analysis. The class given is ADME, organism-based. The conditions noted are these: in vivo, read-out: Vdss. The essentials:
as §3

Data set [9] in a line: Terminal half life in CD1 mouse at 0.4 mg/kg, iv administered as cassette dose measured upto 24 hrs by LC-MS/MS analysis. The conditions noted are these: in vivo, read-out: beta t1/2 (converted). The class given is ADME, organism-based. In outline: as §3
Data set [10] is described as follows: AUClast in CD1 mouse at 0.4 mg/kg, iv administered as cassette dose measured upto 24 hrs by LC-MS/MS analysis. The class given is ADME, organism-based. Details: time < 24 hr, dose 0.4 mg/kg, route intravenous. The conditions noted are these: in vivo. The essentials: as §3
Data set [11] is described as follows: AUCinfinity in CD1 mouse at 0.4 mg/kg, iv administered as cassette dose measured upto 24 hrs by LC-MS/MS analysis. The class given is ADME, organism-based. Also on record: dose 0.4 mg/kg, route intravenous, time infinity. The following applies: in vivo. In outline: as §3
Data set [12] can be described thus: Mean residence time (0 to infinity) in CD1 mouse at 0.4 mg/kg, iv administered as cassette dose measured upto 24 hrs by LC-MS analysis. The class given is ADME, organism-based. The following applies: in vivo. The essentials: as §3
In data set [13] the target is PCSK9/LDLR (Homo sapiens) (UniProt Q8NBP7+P01130). Briefly: Inhibition of recombinant human His-tagged PCSK9 interaction with recombinant LDLR AB domain (unknown origin) at higher concentration measured after 3 hrs by horseradish peroxidase-coupled TMB substrate based spectrophotometry relative to control. The class given is protein assay. The essentials: as §1
In data set [14] the test system is PCSK9/LDLR (Homo sapiens), Q8NBP7+P01130 [D374Y]. Description: Inhibition of PCSK9 D374Y mutant (unknown origin) and LDLR protein-protein interaction in human HepG2 cells assessed as increase in Bodipy FL-labelled LDL uptake preincubated for 16 hrs followed by Bodipy FL-labelled LDL addition and measured after 4 hrs by fluorescence assay. The class given is cell-based. In outline: as §2

Chain of Mast/stem cell growth factor receptor Kit (P10721 whole entry): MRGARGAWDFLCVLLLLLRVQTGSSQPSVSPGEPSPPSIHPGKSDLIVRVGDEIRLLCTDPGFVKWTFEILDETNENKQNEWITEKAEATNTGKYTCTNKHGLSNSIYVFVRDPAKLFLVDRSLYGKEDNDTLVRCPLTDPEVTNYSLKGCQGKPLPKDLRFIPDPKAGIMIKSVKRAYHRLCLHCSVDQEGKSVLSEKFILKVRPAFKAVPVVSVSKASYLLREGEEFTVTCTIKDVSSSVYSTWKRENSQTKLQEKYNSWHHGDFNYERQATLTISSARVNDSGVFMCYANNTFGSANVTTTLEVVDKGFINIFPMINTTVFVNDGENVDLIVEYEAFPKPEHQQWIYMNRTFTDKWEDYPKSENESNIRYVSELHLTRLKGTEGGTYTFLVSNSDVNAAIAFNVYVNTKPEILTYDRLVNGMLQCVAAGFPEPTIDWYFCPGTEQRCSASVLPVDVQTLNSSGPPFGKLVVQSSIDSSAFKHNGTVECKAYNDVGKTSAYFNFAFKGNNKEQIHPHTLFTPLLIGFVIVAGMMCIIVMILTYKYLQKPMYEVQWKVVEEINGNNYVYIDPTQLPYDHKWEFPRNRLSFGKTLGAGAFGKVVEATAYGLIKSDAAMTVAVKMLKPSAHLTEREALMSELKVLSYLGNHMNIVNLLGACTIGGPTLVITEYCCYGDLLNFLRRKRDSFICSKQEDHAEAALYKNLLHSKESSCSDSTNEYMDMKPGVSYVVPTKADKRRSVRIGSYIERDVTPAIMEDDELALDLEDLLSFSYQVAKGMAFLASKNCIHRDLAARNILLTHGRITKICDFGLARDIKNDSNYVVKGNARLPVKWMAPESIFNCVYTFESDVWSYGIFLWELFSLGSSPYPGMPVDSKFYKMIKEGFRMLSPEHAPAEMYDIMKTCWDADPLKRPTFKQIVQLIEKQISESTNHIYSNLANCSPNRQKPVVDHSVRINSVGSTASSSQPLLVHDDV
Chain of PCSK9/LDLR (Q8NBP7 31-152 limits assumed): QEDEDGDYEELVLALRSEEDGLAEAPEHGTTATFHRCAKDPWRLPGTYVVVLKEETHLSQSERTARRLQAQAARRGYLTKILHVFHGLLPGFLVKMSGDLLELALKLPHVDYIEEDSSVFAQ
Chain of PCSK9/LDLR (Q8NBP7 153-692 limits assumed): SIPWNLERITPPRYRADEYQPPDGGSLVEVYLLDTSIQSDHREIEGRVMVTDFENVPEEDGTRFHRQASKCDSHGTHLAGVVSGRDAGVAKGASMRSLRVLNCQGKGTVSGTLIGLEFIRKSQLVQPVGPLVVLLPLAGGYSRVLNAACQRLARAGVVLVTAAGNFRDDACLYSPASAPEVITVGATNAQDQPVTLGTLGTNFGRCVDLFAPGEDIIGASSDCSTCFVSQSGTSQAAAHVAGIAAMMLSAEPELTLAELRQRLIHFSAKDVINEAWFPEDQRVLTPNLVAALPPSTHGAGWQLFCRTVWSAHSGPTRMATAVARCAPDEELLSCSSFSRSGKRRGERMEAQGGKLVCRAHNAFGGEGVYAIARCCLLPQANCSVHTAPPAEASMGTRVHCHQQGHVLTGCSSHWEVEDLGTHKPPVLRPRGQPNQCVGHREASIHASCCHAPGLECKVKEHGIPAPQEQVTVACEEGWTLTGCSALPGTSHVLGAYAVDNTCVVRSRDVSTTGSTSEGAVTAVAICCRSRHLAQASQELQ
Chain of PCSK9/LDLR (P01130 22-860 partner limits assumed): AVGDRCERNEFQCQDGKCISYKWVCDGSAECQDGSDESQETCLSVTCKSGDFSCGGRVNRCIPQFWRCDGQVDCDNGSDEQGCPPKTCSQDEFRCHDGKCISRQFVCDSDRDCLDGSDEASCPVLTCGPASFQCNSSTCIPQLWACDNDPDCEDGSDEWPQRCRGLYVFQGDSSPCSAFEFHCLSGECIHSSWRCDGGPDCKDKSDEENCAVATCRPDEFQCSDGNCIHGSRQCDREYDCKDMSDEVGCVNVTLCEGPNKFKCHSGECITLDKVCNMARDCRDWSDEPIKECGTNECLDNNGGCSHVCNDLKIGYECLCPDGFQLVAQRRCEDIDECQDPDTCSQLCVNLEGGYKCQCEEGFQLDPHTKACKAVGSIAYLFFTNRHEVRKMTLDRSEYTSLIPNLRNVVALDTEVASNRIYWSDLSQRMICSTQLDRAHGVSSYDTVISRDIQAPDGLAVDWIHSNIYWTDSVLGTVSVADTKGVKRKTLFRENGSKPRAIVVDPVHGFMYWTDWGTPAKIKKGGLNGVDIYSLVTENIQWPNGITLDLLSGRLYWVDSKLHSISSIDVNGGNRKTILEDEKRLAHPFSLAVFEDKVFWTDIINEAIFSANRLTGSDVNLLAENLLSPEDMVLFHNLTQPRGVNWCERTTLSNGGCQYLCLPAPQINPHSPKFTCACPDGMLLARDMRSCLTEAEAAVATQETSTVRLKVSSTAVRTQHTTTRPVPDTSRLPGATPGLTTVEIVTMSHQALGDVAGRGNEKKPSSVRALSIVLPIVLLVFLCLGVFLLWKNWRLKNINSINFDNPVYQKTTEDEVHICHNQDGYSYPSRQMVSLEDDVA
Chain of Tyrosine-protein kinase ABL1 (P00519 whole entry, the tested form may be a part): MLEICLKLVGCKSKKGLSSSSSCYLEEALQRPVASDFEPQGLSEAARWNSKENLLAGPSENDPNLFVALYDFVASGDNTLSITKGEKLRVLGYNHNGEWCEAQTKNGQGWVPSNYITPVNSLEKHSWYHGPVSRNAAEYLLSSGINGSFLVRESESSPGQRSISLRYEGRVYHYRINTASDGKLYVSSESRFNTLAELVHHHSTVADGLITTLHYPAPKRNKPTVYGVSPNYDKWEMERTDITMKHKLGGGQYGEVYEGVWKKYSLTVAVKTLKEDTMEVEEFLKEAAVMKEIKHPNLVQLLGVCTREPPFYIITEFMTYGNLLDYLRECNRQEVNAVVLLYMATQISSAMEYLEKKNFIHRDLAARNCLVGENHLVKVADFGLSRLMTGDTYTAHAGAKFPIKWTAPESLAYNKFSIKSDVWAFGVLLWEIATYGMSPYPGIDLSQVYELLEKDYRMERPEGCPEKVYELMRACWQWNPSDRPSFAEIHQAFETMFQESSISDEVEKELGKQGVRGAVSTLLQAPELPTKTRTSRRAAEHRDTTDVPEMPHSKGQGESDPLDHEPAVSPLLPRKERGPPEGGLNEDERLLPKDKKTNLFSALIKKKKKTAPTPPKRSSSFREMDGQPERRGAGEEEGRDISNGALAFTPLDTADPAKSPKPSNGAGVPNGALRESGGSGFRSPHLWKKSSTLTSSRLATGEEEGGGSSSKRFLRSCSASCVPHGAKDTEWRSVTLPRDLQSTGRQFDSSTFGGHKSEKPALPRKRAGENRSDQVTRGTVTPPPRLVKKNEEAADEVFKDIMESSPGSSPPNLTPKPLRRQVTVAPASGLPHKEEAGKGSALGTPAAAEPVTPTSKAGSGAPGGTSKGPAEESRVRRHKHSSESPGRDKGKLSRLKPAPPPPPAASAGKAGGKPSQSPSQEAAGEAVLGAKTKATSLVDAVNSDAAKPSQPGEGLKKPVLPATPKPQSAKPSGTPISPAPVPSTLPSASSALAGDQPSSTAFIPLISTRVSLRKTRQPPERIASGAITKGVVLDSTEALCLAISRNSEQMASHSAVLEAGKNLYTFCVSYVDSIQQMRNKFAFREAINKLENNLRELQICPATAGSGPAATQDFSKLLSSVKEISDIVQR
Chain of Platelet-derived growth factor receptor beta (P09619 whole entry, the tested form may be a part): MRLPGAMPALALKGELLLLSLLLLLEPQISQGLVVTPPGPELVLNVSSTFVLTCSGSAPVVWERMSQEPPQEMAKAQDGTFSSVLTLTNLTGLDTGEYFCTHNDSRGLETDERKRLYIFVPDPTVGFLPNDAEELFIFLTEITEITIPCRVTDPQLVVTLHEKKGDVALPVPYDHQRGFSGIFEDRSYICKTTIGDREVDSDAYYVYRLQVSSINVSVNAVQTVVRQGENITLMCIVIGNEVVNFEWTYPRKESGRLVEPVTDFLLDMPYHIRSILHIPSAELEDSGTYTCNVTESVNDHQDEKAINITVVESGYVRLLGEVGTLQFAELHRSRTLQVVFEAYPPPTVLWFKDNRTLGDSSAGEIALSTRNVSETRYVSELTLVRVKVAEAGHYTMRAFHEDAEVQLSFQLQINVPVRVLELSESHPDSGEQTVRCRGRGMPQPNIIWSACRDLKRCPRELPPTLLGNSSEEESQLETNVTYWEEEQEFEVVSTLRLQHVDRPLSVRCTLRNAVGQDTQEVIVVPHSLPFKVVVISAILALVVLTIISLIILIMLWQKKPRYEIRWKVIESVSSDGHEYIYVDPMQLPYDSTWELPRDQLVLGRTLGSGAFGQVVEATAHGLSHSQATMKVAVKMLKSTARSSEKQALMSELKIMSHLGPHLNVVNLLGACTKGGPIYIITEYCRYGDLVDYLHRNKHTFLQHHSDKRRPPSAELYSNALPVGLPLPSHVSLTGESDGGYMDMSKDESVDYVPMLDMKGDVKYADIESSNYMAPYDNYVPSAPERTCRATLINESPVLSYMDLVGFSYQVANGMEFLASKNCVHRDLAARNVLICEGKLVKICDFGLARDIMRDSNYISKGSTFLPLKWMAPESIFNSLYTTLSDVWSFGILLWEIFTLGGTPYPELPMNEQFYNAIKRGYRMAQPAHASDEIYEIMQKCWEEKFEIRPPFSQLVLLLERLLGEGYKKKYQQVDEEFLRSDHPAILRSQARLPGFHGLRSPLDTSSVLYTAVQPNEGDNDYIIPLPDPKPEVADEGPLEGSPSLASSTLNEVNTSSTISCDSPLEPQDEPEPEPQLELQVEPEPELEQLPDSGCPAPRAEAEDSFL

Regarding `Cc1cn(-c2cc(NC(=O)c3ccc(C)c(Oc4ccccc4)c3)cc(N3CCN(C)CC3)c2)cn1`, the IC50 (in general, the concentration that inhibits the measured activity by half) in data set [1] was 759 nM; in data set [2], greater than 10000 nM; in data set [3], greater than 10000 nM; in data set [4] it was 7660 nM; in [5], greater than 10000 nM. Also, the inhibition result in data set [6] is “inactive”. Moreover, the clearance (as a rule, the rate of elimination divided by the concentration) in data set [7] is 17.5 mL/min/kg. Moreover, in [8], the Vd was 9.26 L/kg. For the same compound, the half-life in data set [9] was 7.36 h. The AUC(0-t) (commonly exposure summed from dosing to a finite time, without extrapolation to infinity) at 24 h in data set [10] is 338 ng·h/mL. In addition, the AUC(0-inf) – broadly, the area under the concentration-time curve extrapolated to infinity – in [11] was found to be 384 ng·h/mL. Further, in data set [12], the MRT inf – broadly, a mean duration of stay, worked out from the concentration-time curve – is 8.98 h. For the same compound, the Imax in [13] was 20%.

Turning to `Cc1cn(-c2cc(NC(=O)c3ccc(C)c(Oc4cccc5ccncc45)c3)cc(N3CCN(C)CC3)c2)cn1`, the IC50 is 78 nM in data set [1]; 227 nM in data set [2]; greater than 10000 nM in data set [3]; 3290 nM in data set [4]; 2610 to 2620 nM in data set [5]. The compound also had a clearance in data set [7] of 50.8 mL/min/kg. The Vd in data set [8] amounted to 6.7 L/kg. In addition, in [9], the half-life was 2.77 h. In data set [10], this compound returned an AUC(0-t) at 24 h of 128 ng·h/mL. For the same compound, the total exposure AUC(0-inf) in [11] amounted to 133 ng·h/mL. The same compound registered an MRT inf in [12] of 2.3 h. Also, the inhibition entry in [14] was “Dose-dependent effect”. Moreover, in data set [13], the Imax was greater than 35%.
